# Most compounds without a hit are left out; they make up all but 1.9% or so of the library.
# HDAC3 inh: HDAC3 deacetylase inhibitors, primary screen, biochemical, fluorescence, cell-free homogeneous. Histone deacetylase 3 (Homo sapiens), O15379. recombinant HDAC3, fluorogenic peptide/trypsin coupled. inhibition, % at 8.3 µM. hit rate 0.15% among 320,000. AID 2718, 2010; in the data active means inhibition above about 26%, passing the limit was not always enough; inconclusive means no clear call, values can overlap the other calls
# RanGTP-Impb inh: inhibitors of RanGTP-importin-beta interaction, primary screen, biochemical, FRET, CFP-Ran, YFP-importin-beta, homogeneous | cell-free CFP-Ran/YFP-importin-beta FRET ratio | inhibition, % (concentration not given with the values) | hit rate 1.1% among 300,000 | AID 2216, 2009;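 active means more than half of the replicate wells show a fall in the fluorescence ratio signal beyond about 16%, limit read from the data, passing the limit was not always enough; inconclusive means exactly half of the replicate wells pass the set limit; inactive means fewer than half of replicates pass the limit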;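 further: 0% = DMSO wells and 100% = Ran loaded with GDP instead of GTP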
# Runt-SMMHC FRET: inhibitors of RUNX1 Runt–CBFb-SMMHC binding, primary screen, biochemical, FRET, Cerulean-Runt, Venus-CBFb-SMMHC, uHTS | inhibition, % at 20 µM | Runt-related transcription factor 1 (Homo sapiens) + Core-binding factor subunit beta … | Cerulean-Runt/Venus-CBFb-SMMHC FRET ratio 530/480, 1 h | hit rate 0.74% among 220,000;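 active means mean inhibition across duplicate retests at 20 µM reaching about 50%, limit read from the data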;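 further: 0% = DMSO wells and 100% = wells with excess untagged CBFb-SMMHC; inhibitors lower the FRET ratio by blocking Runt binding to CBFb-SMMHC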
# Runt-CBFb FRET: inhibitors of RUNX1 Runt–CBFb binding, primary screen, biochemical, FRET, Cerulean-Runt, Venus-CBFb, uHTS; Cerulean-Runt/Venus-CBFb FRET ratio 530/480, 1 h; inhibition, % at 20 µM; hit rate 0.46% among 220,000; AID 1496, 2009;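 active means inhibition over about 50% at 20 µM in the single-dose screen, limit read from the data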;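 further: 0% = DMSO wells and 100% = excess unlabeled CBFb competitor control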
#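 test system = Cerulean-tagged RUNX1 Runt domain (FRET donor) fusion protein | reagent = Venus-CBFb binding partner, 100 nM | incubation = protein complex preformed 1 h, compound exposure 1 h, room temperature, dark | detection = FRET fluorescence | read-out basis = loss of energy transfer signal | controls = 5 µM unlabeled CBFb as full-inhibition high control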
# CaV13 ICDI inh: Disruptors of the CACNA1D IQ motif to Ca2+-dependent inactivation inhibitor domain association, primary screening, Förster resonance energy transfer in intact living …; HEK cells, CFP/YFP FRET ICDI-IQ, plate reader, 10 min; percent FRET-ratio fall versus neutral wells; inhibition, % at 12.3 µM; hit rate 0.098% among 340,000; AID 743397;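 active means mean replicate inhibition of at least 30% and at least 1% of replicates passing that level; inconclusive means only one of the two criteria is met; inactive means neither criterion is met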;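 further: 0% = median of the neutral control wells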
# LANA-H2B inh: blockers of LANA interaction with H2A/H2B – biochemical, FP readout, HTS, primary screen; Protein LANA1 (Human herpesvirus 8 type P (isolate GK18)), Q9QR71; cell-free LANA-H2A/H2B peptide, fluorescence polarization; inhibition, % (concentration not given with the values); hit rate 0.6% among 320,000; in the data active means inhibition mostly above about 10%, no sharp cut-off; inactive means mostly below about 6.7%
# The depositor's hits bear a star; ? = inconclusive; · = no result given; + = active, no number.
SMILES,HDAC3 inh,RanGTP-Impb inh,Runt-SMMHC FRET,Runt-CBFb FRET,CaV13 ICDI inh,LANA-H2B inh
C=CC[C@@H](CC(=O)N(CCO)Cc1ccccc1)C(=O)N[C@@H](COC(=O)[C@@H](CC=C)Cc1ccc(F)cc1)Cc1ccccc1,35*,·,·,·,-8,4
CC1CC(C)CN(c2nc3c(c(=O)n(C)c(=O)n3C)n2CCSc2ncccn2)C1 (stereo not given),-12,5,3,1,-10,22*
CC(OC(=O)Cn1c(C(F)(F)F)nc2ccccc21)C(=O)N1CCCc2ccccc21 (stereo not given),2,·,1,1,·,26*
CCS(=O)(=O)N1Cc2ccccc2CC1C(=O)N(C)CC(=O)Nc1ccc(F)c(F)c1F (stereo not given),0,-2,·,·,-2,32*
CC(C)NC(=O)N(C)C[C@@H]1OCc2cnnn2CCCC(=O)N([C@@H](C)CO)C[C@H]1C,·,·,·,·,-4,·
CCN1CCN(Cc2ccc(NC(=O)c3ccc(C)c(NC(=O)c4ccno4)c3)cc2C(F)(F)F)CC1,1,-1,3,1,-5,2
COCCNC(=O)Nc1ccc2nc(-c3cccs3)c(-c3cccs3)nc2c1,4,120*,81*,15,-2,10
COc1ccc(C(=O)Cn2cnc3ccccc3c2=O)c(OC)c1,-8,2,·,·,-2,2
COc1cccc(-c2cc(C(F)(F)F)c(C#N)c(=O)[nH]2)c1,-89,-3,16,5,-2,-1
CC1(C)CNC(=O)CC(C)(C)N1,0,5,5,0,5,43*
COc1cccc(NC(=S)N2CCN(C)CC2)c1,3,6,·,·,-11,-1
Cc1nc(C)n(CC(=O)N2CCCC(C(=O)c3ccc(C(F)(F)F)cc3)C2)n1 (stereo not given),1,-3,2,0,-6,-2
COc1cc2cc(C(=O)N3CCN(Cc4ccc5c(c4)OCO5)CC3)c(=O)oc2cc1OC,-1,6,55*,28,-13,-1
Cc1ccccc1NC(=O)c1ccccn1,·,-2,1,1,-16,0
COc1ccc(N=Cc2nc(-c3ccccc3)oc2OC(C)=O)cc1,38*,0,-5,-7,-5,0
CC(=O)c1ccc(-n2c(-c3cc(-c4ccco4)[nH]n3)n[nH]c2=S)cc1,8,-1,12,18,·,0
COC(=O)c1cc(C(=O)Nc2ccc(Cl)cn2)cc([N+](=O)[O-])c1,-6,4,4,-2,-4,-4
C/C(=N\NS(=O)(=O)c1ccc(Br)cc1)c1ccncc1,-1,0,·,·,-6,2
CCc1nnc2n1N=C(c1ccc(Cl)cc1)CS2,2,6,·,·,-5,0
O=C(CCC1N=C2c3ccccc3N=C(SCc3ccc(F)cc3)N2C1=O)NCc1ccco1 (stereo not given),2,?,5,2,-5,-8
Cc1ccc(/C(N)=N/OC(=O)C(C)c2ccc([N+](=O)[O-])cc2)cc1 (stereo not given),6,2,·,·,-22,17*
Cc1cc(=O)oc(C)c1C(=O)Nc1ccc2nsnc2c1,-5,3,3,-2,·,-2
CCCCC(=O)Nc1ccc(NC(=O)c2cnccn2)cn1,·,172*,-1,1,-6,0
O=c1oc(-c2ccco2)nc2c1cnn2-c1ccccc1,62*,-1,7,1,-3,-1
N#CCCn1cnc2c(=S)nc[nH]c21,6,5,-2,1,·,9.9*

# Screening data: PubChem BioAssay, several laboratories
